In ChEMBL document CHEMBL5724801, “EUbOPEN Chemogenomics Library - Multiplex” (2024):
“And” between values parts separate entries of the source, which are not always exact repeats. Equal values may be shown once.

Test system: U2OS
Assay: Multiplex assay against U2OS
Format: toxicity, cell-based
Conditions: human
How it was run: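 Live cells were stained at seeding with Hoechst33342, BioTracker Green Microtubule Cytoskeleton Dye, MitoTracker Red and Annexin V Alexa Fluor 680. Following compound addition, they were imaged on a CQ1 microscope at 37°C and 5% CO2 and gated by CellPathfinder machine learning into Hoechst high-intensity objects or normal cells, with normal cells split into healthy, pyknosed or fragmented nuclei and pyknosed cells into mitotic or apoptotic. Tubulin, mitochondrial-mass and membrane-permeability phenotypes are per cents of healthy-nucleus cells.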

[1] = 12 h, 1 µM, compound concentration 1 uM
[2] = 12 h, 10 µM, compound concentration 10 uM
[3] = 24 h, 1 µM, compound concentration 1 uM
[4] = 24 h, 10 µM, compound concentration 10 uM
[5] = 48 h, 1 µM, compound concentration 1 uM
[6] = 48 h, 10 µM, compound concentration 10 uM

Cc1c(Cc2ccc3ccccc3n2)c2cc(F)ccc2n1CC(=O)O [TIMAPIPRANT]
Population Apoptotic (%) [1]: 84% and 83% | Population Fragmented Nuclei (%) [1]: 21% and 22% | Population Healthy Nuclei (%) [1]: 69% and 70% | Population Hoechst High Intensity Objects (%) [1]: 2% and 1% | Population Membrane Permeable-Phenotype (%) [1]: 3% and 4% | Population Mitochondria Different-Phenotype (%) [1]: 1% and 4% | Population Mitotic Cells (%) [1]: 16% | Population Normal (%) [1]: 97% and 98% | Population Pyknosed Nuclei (%) [1]: 8% and 6% | Population Tubulin-Different-Phenotype (%) [1]: 1% and 3% | Population Apoptotic (%) [2]: 75% and 68% | Population Fragmented Nuclei (%) [2]: 30% and 12% | Population Healthy Nuclei (%) [2]: 62% and 75% | Population Hoechst High Intensity Objects (%) [2]: 2% and 0% | Population Membrane Permeable-Phenotype (%) [2]: 4% and 6% | Population Mitochondria Different-Phenotype (%) [2]: 1% and 3% | Population Mitotic Cells (%) [2]: 25% and 31% | Population Normal (%) [2]: 97% and 99% | Population Pyknosed Nuclei (%) [2]: 6% and 12% | Population Tubulin-Different-Phenotype (%) [2]: 2% and 3% | Total Cell Count [2]: 244 and 132 | Population Apoptotic (%) [3]: 96% and 100% | Population Fragmented Nuclei (%) [3]: 18% and 19% | Population Healthy Nuclei (%) [3]: 73% | Population Hoechst High Intensity Objects (%) [3]: 1% | Population Membrane Permeable-Phenotype (%) [3]: 6% and 7% | Population Mitochondria Different-Phenotype (%) [3]: 3% and 2% | Population Mitotic Cells (%) [3]: 3% and 0% | Population Normal (%) [3]: 98% | Population Pyknosed Nuclei (%) [3]: 7% | Population Tubulin-Different-Phenotype (%) [3]: 4% and 3% | Population Apoptotic (%) [4]: 94% and 72% | Population Fragmented Nuclei (%) [4]: 26% and 18% | Population Healthy Nuclei (%) [4]: 66% and 74% | Population Hoechst High Intensity Objects (%) [4]: 1% and 0% | Population Membrane Permeable-Phenotype (%) [4]: 6% and 8% | Population Mitochondria Different-Phenotype (%) [4]: 2% | Population Normal (%) [4]: 98% and 100% | Population Pyknosed Nuclei (%) [4]: 6% and 7% | Population Tubulin-Different-Phenotype (%) [4]: 3% | Total Cell Count [4]: 278 and 152 | Population Apoptotic (%) [5]: 88% and 90% | Population Fragmented Nuclei (%) [5]: 16% and 22% | Population Healthy Nuclei (%) [5]: 77% and 71% | Population Hoechst High Intensity Objects (%) [5]: 1% and 2% | Population Membrane Permeable-Phenotype (%) [5]: 4% and 12% | Population Mitochondria Different-Phenotype (%) [5]: 3% and 5% | Population Mitotic Cells (%) [5]: 11% and 10% | Population Normal (%) [5]: 98% and 97% | Population Pyknosed Nuclei (%) [5]: 6% | Population Tubulin-Different-Phenotype (%) [5]: 3% and 6% | Population Apoptotic (%) [6]: 100% and 92% | Population Fragmented Nuclei (%) [6]: 19% and 13% | Population Healthy Nuclei (%) [6]: 74% and 80% | Population Hoechst High Intensity Objects (%) [6]: 0% and 2% | Population Membrane Permeable-Phenotype (%) [6]: 3% and 5% | Population Mitochondria Different-Phenotype (%) [6]: 1% and 3% | Population Mitotic Cells (%) [6]: 0% and 7% | Population Normal (%) [6]: 99% and 97% | Population Pyknosed Nuclei (%) [6]: 6% | Population Tubulin-Different-Phenotype (%) [6]: 1% and 3% | Total Cell Count [6]: 392 and 204

C[C@H](C[C@H](N)C(=O)O)C(=O)O [2S,4R-4-METHYLGLUTAMATE]
Population Apoptotic (%) [1]: 31.91% and 61.54% | Population Fragmented Nuclei (%) [1]: 3.36% and 4% | Population Healthy Nuclei (%) [1]: 85.37% and 85.6% | Population Hoechst High Intensity Objects (%) [1]: 0% | Population Membrane Permeable-Phenotype (%) [1]: 2.25% and 5.61% | Population Mitochondria Different-Phenotype (%) [1]: 0% and 3.74% | Population Mitotic Cells (%) [1]: 68.09% and 38.46% | Population Normal (%) [1]: 100% | Population Pyknosed Nuclei (%) [1]: 11.27% and 10.4% | Population Tubulin-Different-Phenotype (%) [1]: 0.28% and 0% | Population Apoptotic (%) [2]: 36.84% and 47.06% | Population Fragmented Nuclei (%) [2]: 0.57% and 3.31% | Population Healthy Nuclei (%) [2]: 88.51% and 85.43% | Population Hoechst High Intensity Objects (%) [2]: 0% | Population Membrane Permeable-Phenotype (%) [2]: 1.95% and 3.88% | Population Mitochondria Different-Phenotype (%) [2]: 0.32% and 6.98% | Population Mitotic Cells (%) [2]: 63.16% and 52.94% | Population Normal (%) [2]: 100% | Population Pyknosed Nuclei (%) [2]: 10.92% and 11.26% | Population Tubulin-Different-Phenotype (%) [2]: 3.25% and 0.78% | Total Cell Count [2]: 348 and 151 | Population Apoptotic (%) [3]: 54.55% and 80% | Population Fragmented Nuclei (%) [3]: 3.12% and 6.67% | Population Healthy Nuclei (%) [3]: 86.79% and 84.24% | Population Hoechst High Intensity Objects (%) [3]: 0% and 0.6% | Population Membrane Permeable-Phenotype (%) [3]: 1.48% and 3.6% | Population Mitochondria Different-Phenotype (%) [3]: 0% and 5.04% | Population Mitotic Cells (%) [3]: 45.45% and 20% | Population Normal (%) [3]: 100% and 99.4% | Population Pyknosed Nuclei (%) [3]: 10.09% and 9.09% | Population Tubulin-Different-Phenotype (%) [3]: 0.42% and 0% | Population Apoptotic (%) [4]: 38.3% and 31.25% | Population Fragmented Nuclei (%) [4]: 0.43% and 1.99% | Population Healthy Nuclei (%) [4]: 89.42% and 90.05% | Population Hoechst High Intensity Objects (%) [4]: 0.22% and 0% | Population Membrane Permeable-Phenotype (%) [4]: 1.45% and 3.31% | Population Mitochondria Different-Phenotype (%) [4]: 0.48% and 3.87% | Population Mitotic Cells (%) [4]: 61.7% and 68.75% | Population Normal (%) [4]: 99.78% and 100% | Population Pyknosed Nuclei (%) [4]: 10.15% and 7.96% | Population Tubulin-Different-Phenotype (%) [4]: 1.45% and 0.55% | Total Cell Count [4]: 464 and 201 | Population Apoptotic (%) [5]: 50% and 51.52% | Population Fragmented Nuclei (%) [5]: 3.72% and 3.91% | Population Healthy Nuclei (%) [5]: 89.03% and 84.34% | Population Hoechst High Intensity Objects (%) [5]: 0% | Population Membrane Permeable-Phenotype (%) [5]: 1.47% and 2.11% | Population Mitochondria Different-Phenotype (%) [5]: 0% and 2.95% | Population Mitotic Cells (%) [5]: 50% and 48.48% | Population Normal (%) [5]: 100% | Population Pyknosed Nuclei (%) [5]: 7.24% and 11.74% | Population Tubulin-Different-Phenotype (%) [5]: 1.02% and 1.27% | Population Apoptotic (%) [6]: 54.05% and 54.84% | Population Fragmented Nuclei (%) [6]: 2.19% and 2.47% | Population Healthy Nuclei (%) [6]: 89.7% and 89.01% | Population Hoechst High Intensity Objects (%) [6]: 0% | Population Membrane Permeable-Phenotype (%) [6]: 1.1% and 1.23% | Population Mitochondria Different-Phenotype (%) [6]: 0.12% and 1.23% | Population Mitotic Cells (%) [6]: 45.95% and 45.16% | Population Normal (%) [6]: 100% | Population Pyknosed Nuclei (%) [6]: 8.11% and 8.52% | Population Tubulin-Different-Phenotype (%) [6]: 1.47% and 0.31% | Total Cell Count [6]: 913 and 364
